# Screening results from PubChem BioAssay.
# AI-2 QS modul: Vibrio harveyi AI-2 quorum sensing modulation | Vibrio harveyi JMH597 AI-2 luminescence/OD600 ratio, 9 h; stronger effect = lower value; strain lacks LuxN and CqsS sensors; 0 = neutral-control median | activity change, % at 7.5 µM | hit rate 0.4% among 300,000; in the data active means activity change below about -75%, passing the limit was not always enough;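 further: luminescence divided by OD600 gain over 9 h not by final OD600 alone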
# Efflux pump mplx: blocks antifungal efflux pumps in multiplex yeast assay; S. cerevisiae Candida pump triplex, Nile Red efflux; inhibition, % at 10 µM; hit rate 0.44% among 330,000;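 active means plate passing quality check with inhibition over a set limit, or well fluorescence over plate mean plus 4 SD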;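 further: Nile Red retained in pooled yeast measured as flow cytometry median fluorescence; 0% = buffer negative control and 100% = Enniatin B positive control; higher means more Nile Red kept so more efflux inhibition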
# T cruzi repl: T. cruzi replication inhibition; hit rate 1.4% among 300,000; inhibition, % (no concentration beside the values); T. cruzi beta-gal in NIH3T3, luminescence, 90 h; AID 1885;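 active means mean inhibition across valid replicates above about 55%, limit read from the data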;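 further: signal also drops with host cell toxicity which is not excluded here; 0% = plate median of DMSO wells and 100% = zero luminescence signal; higher percent means less beta-gal luminescence so fewer parasites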
#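 assay system = mouse NIH/3T3 fibroblasts infected with β-gal-expressing T. cruzi Tulahuen C4 | input = 5,000 NIH/3T3 host cells per well | buffer or medium = DMEM plus 2% FBS | timing = 3 h host attachment, then at least 90 h co-culture | measured by = GalScreen luminescence, 60 min | evaluation = luminescence reflecting intracellular parasite burden, expressed as percent inhibition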
# PolyA inh: inhibitors of polyadenylation in S. cerevisiae | activity score, % at 12 µM | hit rate 0.02% among 300,000 | AID 1875 | S. cerevisiae SKY197-pL101 polyadenylation reporter, beta-gal luminescence; efflux-impaired pdr1/pdr3 knockout yeast; score 100 = 6 SD above DMSO;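 active means lowest replicate activity score at least 50, where 100 means six control SD above control mean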;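 further: yeast exposed to compound for 9 h at 30 °C; higher score means more reporter readthrough which indicates perturbed polyadenylation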
# HDAC3 inh: blocks human histone deacetylase 3 | inhibition, % at 8.3 µM | O15379 | hit rate 0.15% among 320,000 | AID 2718 | recombinant HDAC3, fluorogenic peptide/trypsin coupled, fluorescence; in the data active means inhibition above about 26%, passing the limit was not always enough
# Target sequence (O15379 whole entry, looked up): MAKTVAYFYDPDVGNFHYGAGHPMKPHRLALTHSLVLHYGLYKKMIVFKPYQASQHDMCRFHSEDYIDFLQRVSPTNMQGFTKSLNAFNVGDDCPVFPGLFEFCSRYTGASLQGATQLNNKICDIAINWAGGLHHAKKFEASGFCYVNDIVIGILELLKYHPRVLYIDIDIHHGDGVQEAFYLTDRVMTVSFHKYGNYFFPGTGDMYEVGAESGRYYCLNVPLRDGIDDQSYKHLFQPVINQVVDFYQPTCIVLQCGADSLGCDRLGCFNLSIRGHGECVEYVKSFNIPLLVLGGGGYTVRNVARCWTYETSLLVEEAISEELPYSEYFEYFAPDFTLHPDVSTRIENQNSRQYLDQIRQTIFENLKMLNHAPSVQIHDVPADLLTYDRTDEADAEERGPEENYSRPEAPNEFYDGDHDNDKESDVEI
# Numbers without * were called inactive; nt = no result shown. A selection: hits, their analogues and other compounds. The true share with any hit is near 2.2%.
SMILES,AI-2 QS modul,Efflux pump mplx,T cruzi repl,PolyA inh,HDAC3 inh
Cn1c(-c2c(N)n(CCc3ccccc3)c3nc4ccccc4nc23)nc2ccccc21,47,0,52,-21,8
COc1ccccc1-c1nnc(Nc2nc3c(OC)cccc3s2)o1,23,0,63*,1,-16
O=C1OC/C(=C(/O)c2ccc(Cl)cc2)C1=O,15,0,-8,-20,0
Cc1noc(C)c1CSCc1ccc(Cl)cc1,17,0,-5,-13,3
COCCN(C(=O)c1csnn1)C(C(=O)NC1CCCCC1)c1ccccc1 (stereo not drawn),26,0,-8,2,-2
Cc1sc2ncnc(N3CCN(CCOc4ccc(Cl)cc4)CC3)c2c1C,17,0,59*,18,1
Cc1ccc(NC(=O)COC(=O)c2cc(Cl)ccc2[N+](=O)[O-])cc1,-92*,0,-12,-13,0
C/C(Cn1cnc([N+](=O)[O-])n1)=N\NC(=O)c1ccccc1,31,0,40,12,1
NC(=S)N/N=C/c1ccccc1OCc1cccc(Cl)c1,13,0,62*,-23,3
COC(=O)c1cc(C)sc1NC(=O)CSc1ncccn1,3,0,-4,1,1
O=C(CSc1ccccc1)Nc1ccccc1C(=O)N1CCCC1,2,0,-4,4,-3
O=C(Cn1c(=O)n(Cc2ccco2)c(=O)c2c3c(sc21)CCCCC3)c1ccccc1,44,1,-2,-2,8
COc1ccc(C(=O)C2CCCN(Cc3ccc4nonc4c3)C2)cc1OC (stereo not drawn),16,0,7,-9,2
O=C(N/N=C/c1sc2ccccc2c1O)c1ccccc1,-81*,0,21,18,6
Cn1c(SCC(=O)N/N=C/c2ccc([N+](=O)[O-])s2)nnc1-c1ccccc1,63,1,58*,-85,2
CCCCCCCC(=O)N/N=C/c1ccco1,5,0,-18,16,-1
Cn1nc([N+](=O)[O-])nc1Oc1ccc(C(C)(C)C)cc1,-4,0,64*,-18,0
O=C(NCc1ccc2c(c1)OCO2)c1cccc(C(=O)NCc2ccc3c(c2)OCO3)c1,-85*,0,-5,-11,-6
O=C(NC(c1ccccc1)c1cc(Cl)c2cccnc2c1O)c1cccnc1 (stereo not drawn),29,0,58*,-28,-3
CCn1c(C)nc2cc(C(=O)NNC(=S)NC(=O)c3ccc(OC)cc3)ccc21,-85*,0,-7,14,2
CC(=O)c1cnc(Oc2cc(Cl)ccc2Cl)nc1C,12,0,-1,-15,1
N/C(=N\OC(=O)Nc1ccccc1)c1ncc([N+](=O)[O-])s1,-88*,0,9,-14,2
CCCCc1sc(-c2c(C#N)c(N)nc3c2CCCCC3)cc1[N+](=O)[O-],13,0,55*,-9,5
O=C(c1nnsc1S(=O)c1ccc(Cl)cc1)N1CCOCC1 (stereo not drawn),-53,nt,63*,4,nt
C[C@H](CCC(=O)NCC(=O)O)[C@H]1CC[C@H]2C3[C@H](O)C[C@@H]4C[C@H](O)CC[C@]4(C)[C@H]3C[C@H](O)[C@]12C (stereo partly drawn),-6,0,9,-8,-2
CC(C)CN1CCCC(N2CCN(c3cccc(Cl)c3)CC2)C1 (stereo not drawn),13,0,65*,-12,-4
CN(c1cccc(NC(=O)CN(c2ccc(Cl)c(Cl)c2)S(=O)(=O)c2ccccc2)c1)S(C)(=O)=O,12,0,26,-5,11
O=[N+]([O-])c1ccc(Cl)c(-c2ccc(/C=N/n3cnnc3)o2)c1,16,0,-14,2,8
C=CCOc1ccc(Br)cc1CNCCCN1CCOCC1,30,-1,4,7,-1
